Here are results for four molecules from ChEMBL document CHEMBL3526043, “Application of quantitative NMR in pharmacological evaluation of biologically generated metabolites: implications in drug discovery” (Drug Metab Dispos, 2011).

Broadly, the clearance is the volume of plasma or blood freed of the substance per unit of time. As a reminder, the AUC(0-inf) is the area under the concentration-time curve extrapolated to infinity.

The test system of data set [1] is Liver microsome. Put plainly: Drug metabolism in Sprague-Dawley rat liver microsomes assessed as hydroxylated product formation after 60 mins by LC-MS analysis. In kind it is ADME. Conditions: 1 h. In a few lines: (§1)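 Single enantiomers incubated with male rat, cynomolgus monkey or human liver microsomes (1 mg/mL) plus cytosol (2 mg/mL). Cofactors: NADPH 5 mM, MgCl2 8 mM, GSH 2 mM and UDPGA 2 mM, in 0.1 M phosphate, pH 7.4, at 37 °C for 60 min. Precipitated with 2% formic acid in acetonitrile, dried, reconstituted, and analysed by LC/MS (C18, 10–40% acetonitrile/5 mM ammonium acetate).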

Data set [2] has as its system Liver microsome. Put plainly: Drug level in human liver microsomes treated with 1-(4-(4-(3-oxa-8-azabicyclo[3.2.1]octan-8-yl)-6-morpholino-1,3,5-triazin-2-yl)phenyl)-3-(pyridin-4-yl)urea at 0.02 mM after 60 mins by 1H-13C-HSQC spectra analysis. In kind it is ADME. Particulars: 20 µM. In a few lines:
(§2)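 Human liver microsomes at 1 mg/mL protein with substrate at 0.02 mM, 5 mM NADPH and 8 mM MgCl2 in 0.1 M potassium phosphate, pH 7.4. Incubated at 37 °C for 60 min. Stopped with 2% formic acid in acetonitrile and centrifuged. Metabolite isolated by semi-preparative C18 HPLC, then characterised by LC/MS (C18, acetonitrile/5 mM ammonium acetate gradient) and NMR.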
On the technique in general: Microsomes from liver hold many membrane-bound enzymes, among them those of drug oxidation.

Data set [3] in a line: Retention time of the compound by HPLC analysis. In kind it is physicochemical.
Data set [4] concerns Liver microsome. Put plainly: Drug metabolism in human liver microsomes assessed as hydroxylated product formation after 60 mins by LC-MS analysis. In kind it is ADME. Particulars: 1 h. In a few lines: as §1
Data set [5] is described as follows: Drug metabolism in cynomolgus monkey liver microsomes assessed as hydroxylated product formation after 60 mins by LC-MS analysis. In kind it is ADME, Macaca fascicularis. Particulars: 1 h. In a few lines: as §1
In data set [6] the target is Phosphatidylinositol 4,5-bisphosphate 3-kinase catalytic subunit alpha isoform (Homo sapiens) (UniProt P42336). Put plainly: Binding affinity to PI3K-alpha (unknown origin) by fluorescence polarization assay. In general terms: In fluorescence polarisation assays a small probe gives low polarisation when free and higher when bound to something large.
In data set [7] the target is Phosphatidylinositol 4,5-bisphosphate 3-kinase catalytic subunit gamma isoform (Homo sapiens) (UniProt P48736). Put plainly: Binding affinity to PI3K-gamma (unknown origin) by fluorescence polarization assay.
Data set [8] is described as follows: Systemic clearance in Sprague-Dawley rat at 2 mg/kg, iv administered as bolus dose. It counts as ADME, organism-based. The arrangement: dose 2 mg/kg, route intravenous. Particulars: in vivo. In a few lines: (§3)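 Male Sprague-Dawley rats (n=3 per group), jugular/femoral cannulated, fed. Single IV bolus of 2 mg/kg in 5% dextrose/0.5% lactic acid, pH 3.5, at 1 mL/kg. Jugular blood sampled 0–1440 min into EDTA. Plasma measured by LC/MS/MS (LOQ 1 ng/mL, BLQ set to zero). Non-compartmental analysis with linear trapezoidal AUC; CL = Dose/AUC0-∞, Vdss = MRT·CL, t1/2 = 0.693/λ.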

Data set [9] can be described thus: Volume of distribution at steady state in Sprague-Dawley rat at 2 mg/kg, iv administered as bolus dose. Details: dose 2 mg/kg, route intravenous. It counts as ADME, organism-based. Conditions: in vivo, read-out: Vdss. In a few lines: as §3
Data set [10] in a line: AUC (0 to infinity) in Sprague-Dawley rat at 2 mg/kg, iv administered as bolus dose. It counts as ADME, organism-based. Details: time infinity, dose 2 mg/kg, route intravenous. Conditions: plasma. In a few lines:
as §3

Data set [11] in a line: Elimination half life in Sprague-Dawley rat at 2 mg/kg, iv administered as bolus dose. It counts as ADME, organism-based. Details: dose 2 mg/kg, route intravenous. Conditions: in vivo, read-out: beta t1/2 (converted). In a few lines:
as §3

The next data set concerns Rattus norvegicus. Put plainly: Drug level in Sprague-Dawley rat at 2 mg/kg, iv. Particulars: in vivo.
Data set [12] deals with Liver microsome. Put plainly: Drug metabolism in human liver microsomes assessed as (rac)-1-(4-(4-(6-hydroxy-3-oxa-8-azabicyclo[3.2.1]octan-8-yl)-6-morpholino-1,3,5-triazin-2-yl)phenyl)-3-(pyridin-4-yl)urea formation at 0.02 mM after 60 mins by LC-MS analysis. It counts as ADME. Conditions: 1 h, 20 µM. In a few lines:
(§4)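 Parent at 0.02 mM was incubated with human liver microsomes (1 mg/mL protein) in 0.1 M potassium phosphate pH 7.4 with 5 mM NADPH and 8 mM MgCl₂, at 37 °C for 60 min. Reactions were quenched with 2% formic acid in acetonitrile and the metabolite isolated by semi-preparative C18 HPLC. Identity was checked by LC/MS on C18 with an acetonitrile/5 mM ammonium acetate gradient.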

Data set [13] in a line: Drug metabolism in cynomolgus monkey liver microsomes assessed as (rac)-1-(4-(4-(6-hydroxy-3-oxa-8-azabicyclo[3.2.1]octan-8-yl)-6-morpholino-1,3,5-triazin-2-yl)phenyl)-3-(pyridin-4-yl)urea formation at 0.02 mM after 60 mins by LC-MS analysis. It counts as ADME, Macaca fascicularis. Particulars: 1 h, 20 µM.
Data set [14] deals with Serine/threonine-protein kinase mTOR (Homo sapiens) (UniProt P42345). Put plainly: Binding affinity to mTOR (unknown origin) by DELFIA.
The test system of data set [15] is Liver microsome. Put plainly: Drug metabolism in human liver microsomes assessed as (1R,5R,6R)-1-(4-(4-(6-hydroxy-3-oxa-8-azabicyclo[3.2.1]octan-8-yl)-6-morpholino-1,3,5-triazin-2-yl)phenyl)-3-(pyridin-4-yl)urea formation at 0.02 mM after 60 mins by 1H-13C-HSQC spectra analysis. It counts as ADME. Conditions: 20 µM. In a few lines: as §4
Data set [16] relates to Liver microsome. Put plainly: Drug metabolism in human liver microsomes assessed as (1R,5R,6R)-1-(4-(4-(6-hydroxy-3-oxa-8-azabicyclo[3.2.1]octan-8-yl)-6-morpholino-1,3,5-triazin-2-yl)phenyl)-3-(pyridin-4-yl)urea formation at 0.02 mM after 60 mins by 1H-13C-HSQC spectra analysis. Particulars: 20 µM.
For data set [17], the system named is Liver microsome. Put plainly: Drug level in human liver microsomes treated with 1-(4-(4-(3-oxa-8-azabicyclo[3.2.1]octan-8-yl)-6-morpholino-1,3,5-triazin-2-yl)phenyl)-3-(pyridin-4-yl)urea at 0.02 mM after 60 mins by LC-MS analysis. In kind it is ADME. Conditions: 1 h, 20 µM. In a few lines:
as §2

The nature of data set [18]: Drug level in cynomolgus monkey liver microsomes treated with 1-(4-(4-(3-oxa-8-azabicyclo[3.2.1]octan-8-yl)-6-morpholino-1,3,5-triazin-2-yl)phenyl)-3-(pyridin-4-yl)urea at 0.02 mM after 60 mins by LC-MS analysis. Conditions: 1 h, 20 µM. In kind it is ADME, Macaca fascicularis.
In data set [19] the test system is Liver microsome. Put plainly: Drug level in human liver microsomes treated with 1-(4-(4-(3-oxa-8-azabicyclo[3.2.1]octan-8-yl)-6-morpholino-1,3,5-triazin-2-yl)phenyl)-3-(pyridin-4-yl)urea by NMR analysis. In kind it is ADME. In a few lines: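 Metabolite isolated from the human liver microsome incubation and quantified by 1H NMR. A calibration curve was built from parent-compound spectra at 5 concentrations, using the averaged integration of aromatic protons (δ 8.37, 8.30, 7.55, 7.44). Metabolite concentration was read from that curve; spectra were referenced to residual solvent.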

Chain of Phosphatidylinositol 4,5-bisphosphate 3-kinase catalytic subunit alpha isoform (Homo sapiens) (P42336 whole entry, canonical isoform): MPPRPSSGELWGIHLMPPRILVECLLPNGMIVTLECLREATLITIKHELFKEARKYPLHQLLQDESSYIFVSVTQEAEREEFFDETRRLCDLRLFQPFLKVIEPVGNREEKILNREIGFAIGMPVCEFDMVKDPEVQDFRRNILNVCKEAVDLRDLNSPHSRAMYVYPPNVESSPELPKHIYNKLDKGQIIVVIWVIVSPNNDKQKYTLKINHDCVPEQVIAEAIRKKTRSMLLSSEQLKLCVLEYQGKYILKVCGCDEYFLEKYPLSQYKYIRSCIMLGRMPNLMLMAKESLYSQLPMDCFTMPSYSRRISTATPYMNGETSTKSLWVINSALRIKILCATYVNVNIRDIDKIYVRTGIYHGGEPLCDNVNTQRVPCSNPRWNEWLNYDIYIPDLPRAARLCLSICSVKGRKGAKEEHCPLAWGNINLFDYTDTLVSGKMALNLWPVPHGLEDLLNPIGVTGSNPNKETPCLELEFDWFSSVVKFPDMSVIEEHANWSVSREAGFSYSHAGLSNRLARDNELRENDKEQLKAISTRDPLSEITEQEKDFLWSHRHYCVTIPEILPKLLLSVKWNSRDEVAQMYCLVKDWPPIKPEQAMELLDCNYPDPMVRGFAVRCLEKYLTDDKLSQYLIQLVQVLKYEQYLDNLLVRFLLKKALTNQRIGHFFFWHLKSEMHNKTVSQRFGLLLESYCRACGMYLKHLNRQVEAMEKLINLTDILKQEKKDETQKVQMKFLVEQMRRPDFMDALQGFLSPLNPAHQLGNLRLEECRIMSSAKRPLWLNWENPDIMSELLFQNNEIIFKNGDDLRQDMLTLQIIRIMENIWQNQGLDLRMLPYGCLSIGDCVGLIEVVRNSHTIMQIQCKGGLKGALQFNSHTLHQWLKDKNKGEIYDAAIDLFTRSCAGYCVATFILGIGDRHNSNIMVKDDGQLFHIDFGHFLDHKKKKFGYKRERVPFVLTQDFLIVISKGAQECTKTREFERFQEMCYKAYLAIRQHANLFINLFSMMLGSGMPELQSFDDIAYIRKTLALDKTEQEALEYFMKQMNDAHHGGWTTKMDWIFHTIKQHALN
Chain of Phosphatidylinositol 4,5-bisphosphate 3-kinase catalytic subunit gamma isoform (Homo sapiens) (P48736 whole entry, looked up, canonical isoform): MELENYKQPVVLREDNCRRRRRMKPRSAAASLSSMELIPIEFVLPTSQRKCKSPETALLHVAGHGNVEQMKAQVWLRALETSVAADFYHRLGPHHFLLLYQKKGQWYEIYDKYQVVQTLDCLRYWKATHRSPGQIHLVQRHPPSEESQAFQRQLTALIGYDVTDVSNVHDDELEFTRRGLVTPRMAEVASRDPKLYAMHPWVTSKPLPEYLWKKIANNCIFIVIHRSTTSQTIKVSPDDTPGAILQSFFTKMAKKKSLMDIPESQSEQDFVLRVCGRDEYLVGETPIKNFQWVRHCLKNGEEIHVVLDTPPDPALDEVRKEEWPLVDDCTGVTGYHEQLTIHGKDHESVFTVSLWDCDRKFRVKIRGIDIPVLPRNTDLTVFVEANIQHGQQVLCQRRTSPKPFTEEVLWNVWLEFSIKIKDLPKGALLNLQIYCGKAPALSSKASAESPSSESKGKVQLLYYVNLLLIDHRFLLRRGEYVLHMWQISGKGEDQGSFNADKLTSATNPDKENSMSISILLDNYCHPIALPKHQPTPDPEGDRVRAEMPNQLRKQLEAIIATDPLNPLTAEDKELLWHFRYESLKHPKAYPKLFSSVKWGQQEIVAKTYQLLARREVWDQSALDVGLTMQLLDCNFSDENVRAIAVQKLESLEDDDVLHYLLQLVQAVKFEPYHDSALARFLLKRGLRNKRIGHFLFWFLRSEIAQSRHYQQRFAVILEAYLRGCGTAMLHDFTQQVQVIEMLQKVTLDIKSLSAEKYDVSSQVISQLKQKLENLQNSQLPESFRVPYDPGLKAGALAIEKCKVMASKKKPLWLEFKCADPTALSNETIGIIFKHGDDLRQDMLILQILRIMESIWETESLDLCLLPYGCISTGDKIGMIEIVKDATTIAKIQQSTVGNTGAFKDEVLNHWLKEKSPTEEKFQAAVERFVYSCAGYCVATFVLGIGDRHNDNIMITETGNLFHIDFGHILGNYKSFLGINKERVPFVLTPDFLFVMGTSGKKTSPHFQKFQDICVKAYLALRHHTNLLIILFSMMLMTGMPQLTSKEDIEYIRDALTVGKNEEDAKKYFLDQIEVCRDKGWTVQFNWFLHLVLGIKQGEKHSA

Consider `O=C(Nc1ccncc1)Nc1ccc(-c2nc(N3CCOCC3)nc(N3[C@H]4COC[C@@H]3[C@H](O)C4)n2)cc1`, for which the Stability entry in the data set on Liver microsome [1] is listed as “Stable”. For the same molecule, the Drug metabolism result with Liver microsome [2] is “metabolite_detected”; in the data set on Liver microsome [4], “metabolite_not_detected”; in data set [5] it was “metabolite_not_detected”. In [3], this molecule returned a Retention_time of 10.2 min. Moreover, the Activity in data set [6] was 4 nM; in [7], 50 nM. This molecule also showed a clearance in data set [8] of 107 mL/min/kg. Further, the Vd in [9] worked out at 1.5 L/kg. In data set [10], this molecule displayed a total exposure AUC(0-inf) of 315 ng·h/mL. For the same molecule, the half-life in data set [11] was 42 min. The Drug uptake result in the data set with Rattus norvegicus is recorded as “metabolite_not_detected”.
Take `O=C(Nc1ccncc1)Nc1ccc(-c2nc(N3CCOCC3)nc(N3C4CCC3COC4)n2)cc1` [PKI-179]: the Drug metabolism result (with Liver microsome [12]; in data set [13]; with Liver microsome [15]; with Liver microsome [16]) was “metabolite_detected” in each case. Moreover, the Activity in data set [6] is 8 nM; in data set [7] it was 51 nM; in data set [14] it was 0.5 nM. In data set [8], this molecule showed a clearance of 38.3 mL/min/kg. In addition, the Vd in data set [9] amounted to 2.4 L/kg. For the same molecule, the AUC(0-inf) in data set [10] stood at 867 ng·h/mL. In addition, the half-life in [11] is 54 min. The Drug uptake result in the data set with Rattus norvegicus is “metabolite_not_detected”.
For the molecule `O=C(Nc1ccncc1)Nc1ccc(-c2nc(N3CCOCC3)nc(N3[C@@H]4COC[C@H]3[C@@H](O)C4)n2)cc1`, in the data set with Liver microsome [1], the Stability entry was “Stable”. Also, the Drug metabolism result (with Liver microsome [2]; in the data set with Liver microsome [4]; in data set [5]) was “metabolite_detected” each time. In data set [3], this molecule came in with a Retention_time of 13.4 min. The Activity in data set [6] was determined as 9 nM; in [7] it was 93 nM. Moreover, the clearance in data set [8] was 123 mL/min/kg. Besides, in [9], the Vd amounted to 0.9 L/kg. Moreover, the area under the curve AUC(0-inf) in data set [10] amounted to 283 ng·h/mL. Moreover, the half-life in [11] is 12 min. Also, in the data set with Rattus norvegicus, the Drug uptake entry is reported as “metabolite_not_detected”.
Turning to `O=C(Nc1ccncc1)Nc1ccc(-c2nc(N3CCOCC3)nc(N3C4COCC3C(O)C4)n2)cc1` (racemic), the Drug metabolism result (with Liver microsome [17]; in data set [18]) was “metabolite_detected” each time. Further, the Drug uptake with Liver microsome [19] turned out to be 1.72 mM. The Activity came out at 4 nM in data set [6], 33 nM in data set [7] and 0.8 nM in [14].
